Active and inactive are the calls of the source. The rule behind the calls is not given here.
Legend:
HL-60 = assay: Cytotoxicity against human HL60 cells up to 10 uM after 48 to 72 hrs by alamar blue assay; format: cell-based
[1] = Cytotoxicity against human CRL8155 cells up to 10 uM after 48 to 72 hrs by alamar blue assay; format: cell-based
HCC 2998 = assay: Cytotoxicity against human HCC2998 cells up to 10 uM after 48 to 72 hrs by alamar blue assay; format: cell-based
SF-539 = assay: Cytotoxicity against human SF539 cells up to 10 uM after 48 to 72 hrs by alamar blue assay; format: cell-based
Cryptosporidium parvum [2] = assay: Antiparasitic activity against Cryptosporidium parvum sporozoites infected in human HCT8 cells assessed as reduction of parasites level treated 1 hr after infection measured after 24 hrs; format: functional, organism-based; conditions: HCT-8
Summary of the method: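 HCT-8 human intestinal cells infected with C. parvum sporozoites at a 1:1 ratio of HCT-8 cells to sporozoites. Cultures were exposed to a range of inhibitor concentrations starting 1 h after infection. Parasite numbers were counted after 24 h of infection.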

Cryptosporidium parvum [3] = assay: Antiparasitic activity against Cryptosporidium parvum sporozoites infected in human HCT8 cells assessed as reduction of parasites level treated immediately after infection measured after 24 hrs; format: functional, organism-based; conditions: HCT-8
Summary of the method: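 Human intestinal HCT-8 cells were infected with C. parvum sporozoites, one sporozoite per host cell. Inhibitor was added at varying concentrations at the time of infection. Parasites present were counted 24 h after infection.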

Toxoplasma gondii = assay: Antiparasitic activity against Toxoplasma gondii infected in human fibroblasts assessed as reduction of parasite invasion; format: functional, organism-based
[4] = target: T1, Calmodulin-domain protein kinase 1 (Toxoplasma gondii, UniProt Q9BJF5); format: cell-free, Plasma
T1 sequence (Q9BJF5 whole entry): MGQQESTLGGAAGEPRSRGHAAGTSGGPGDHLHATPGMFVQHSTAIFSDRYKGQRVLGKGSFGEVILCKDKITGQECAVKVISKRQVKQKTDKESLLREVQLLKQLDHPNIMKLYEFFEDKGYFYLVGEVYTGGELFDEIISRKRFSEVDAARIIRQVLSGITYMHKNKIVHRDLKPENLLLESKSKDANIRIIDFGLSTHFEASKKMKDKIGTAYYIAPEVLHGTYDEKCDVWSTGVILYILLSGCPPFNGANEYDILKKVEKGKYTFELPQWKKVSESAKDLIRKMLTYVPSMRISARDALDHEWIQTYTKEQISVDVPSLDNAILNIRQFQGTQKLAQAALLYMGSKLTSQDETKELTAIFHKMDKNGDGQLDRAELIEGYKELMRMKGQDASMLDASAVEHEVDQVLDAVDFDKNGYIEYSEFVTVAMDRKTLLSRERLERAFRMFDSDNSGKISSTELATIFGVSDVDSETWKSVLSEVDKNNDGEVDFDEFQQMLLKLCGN

With CS(=O)(=O)N1CCC(n2nc(Cc3cccc4ccccc34)c3c(N)ncnc32)CC1 the Activity (HL-60) was “Non-toxic”, the Activity [1] was “Non-toxic” and the Activity (HCC 2998) was “Non-toxic”. The Activity (SF-539) was “Non-toxic”.

For CC(C)(C)n1nc(-c2cccc3ccccc23)c2c(N)ncnc21, the Activity (HL-60) was “Non-toxic”, the Activity [1] was “Non-toxic” and the Activity (HCC 2998) was “Non-toxic”. For the same compound, the Activity (SF-539) was “Non-toxic”, the Activity (Cryptosporidium parvum [2]) was “Dose-dependent effect” and the Activity (Cryptosporidium parvum [3]) was “Dose-dependent effect”.

For Nc1ncnc2c1c(Cc1cccc3ccccc13)nn2CC1CCNCC1, the Activity (HL-60) was “Non-toxic”, the Activity [1] was “Non-toxic” and the Activity (HCC 2998) was “Non-toxic”. For the same compound, the Activity (SF-539) was “Non-toxic”.

With CC(C)n1nc(Cc2cccc3ccccc23)c2c(N)ncnc21 the Activity (HL-60) was “Non-toxic”, the Activity [1] was “Non-toxic” and the Activity (HCC 2998) was “Non-toxic”. For the same compound, the Activity (SF-539) was “Non-toxic”, the Activity (Toxoplasma gondii) was “Active” and the Activity (Cryptosporidium parvum [2]) was “Dose-dependent effect”. The Activity (Cryptosporidium parvum [3]) was “Dose-dependent effect”.

For CCN1CCC(n2nc(Cc3cccc4ccccc34)c3c(N)ncnc32)CC1, the Activity (HL-60) was “Non-toxic”, the Activity [1] was “Non-toxic” and the Activity (HCC 2998) was “Non-toxic”. For the same compound, the Activity (SF-539) was “Non-toxic”.

For COc1ccc2cc(-c3nn(C(C)C)c4ncnc(N)c34)ccc2c1, the Activity (HL-60) was “Non-toxic”, the Activity [1] was “Non-toxic” and the Activity (HCC 2998) was “Non-toxic”. For the same compound, the Activity (SF-539) was “Non-toxic”.

For CC(C)n1nc(-c2ccc(Cl)c(Cl)c2)c2c(N)ncnc21, the Activity (HL-60) was “Non-toxic”, the Activity [1] was “Non-toxic” and the Activity (HCC 2998) was “Non-toxic”. The Activity (SF-539) was “Non-toxic”.

With CCN1CCC(CCn2nc(Cc3cccc4ccccc34)c3c(N)ncnc32)CC1 the Activity (HL-60) was “Non-toxic”, the Activity [1] was “Non-toxic” and the Activity (HCC 2998) was “Non-toxic”. For the same compound, the Activity (SF-539) was “Non-toxic”.

In the case of CC(C)(C)n1nc(-c2ccc3ccccc3c2)c2c(N)ncnc21, the Activity (HL-60) is reported as “Non-toxic”, the Activity [1] is reported as “Non-toxic” and the Activity (HCC 2998) is reported as “Non-toxic”. For the same compound, the Activity (SF-539) was “Non-toxic”, the Activity (Toxoplasma gondii) was “Active” and the Activity (Cryptosporidium parvum [2]) was “Dose-dependent effect”. The Activity (Cryptosporidium parvum [3]) was “Dose-dependent effect”.

With CC(C)n1nc(-c2ccc3ccccc3c2)c2c(N)ncnc21 the Activity (HL-60) was “Non-toxic”, the Activity [1] was “Non-toxic” and the Activity (HCC 2998) was “Non-toxic”. For the same compound, the Activity (SF-539) was “Non-toxic”.

With CC(C)n1nc(-c2cnc3ccccc3c2)c2c(N)ncnc21 the Activity (HL-60) was “Non-toxic”, the Activity [1] was “Non-toxic” and the Activity (HCC 2998) was “Non-toxic”. For the same compound, the Activity (SF-539) was “Non-toxic”.

In the case of CC(C)n1nc(-c2ccc3c(c2)sc2ccccc23)c2c(N)ncnc21, the IC50 [4] is reported as > 3 µM.

With CCN1CCC(Cn2nc(Cc3cccc4ccccc34)c3c(N)ncnc32)CC1 the Activity (HL-60) was “Non-toxic”, the Activity [1] was “Non-toxic” and the Activity (HCC 2998) was “Non-toxic”. The Activity (SF-539) was “Non-toxic”.

For CC(C)(C)n1nc(Cc2cccc3ccccc23)c2c(N)ncnc21, the Activity (HL-60) was “Non-toxic”, the Activity [1] was “Non-toxic” and the Activity (HCC 2998) was “Non-toxic”. The Activity (SF-539) was “Non-toxic”.

With CCOc1ccc2cc(-c3nn(C(C)C)c4ncnc(N)c34)ccc2c1 the Activity (HL-60) was “Non-toxic”, the Activity [1] was “Non-toxic” and the Activity (HCC 2998) was “Non-toxic”. The Activity (SF-539) was “Non-toxic”.

In the case of CC(C)c1cccc(-c2nn(C(C)C)c3ncnc(N)c23)c1, the Activity (HL-60) is reported as “Non-toxic”, the Activity [1] is reported as “Non-toxic” and the Activity (HCC 2998) is reported as “Non-toxic”. The Activity (SF-539) was “Non-toxic”.
